APJ antag: blocks the human apelin receptor APJ | P35414 | CHO-K1 APJ beta-arrestin complementation, luminescence | inhibition, % at 20 µM | 330,000 tested, 0.32% active | AID 2521;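 active means inhibition above about 40% at 20 µM, limit read from the data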;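 further: cells challenged with 10 nM apelin-13 agonist together with compound; plate controls were apelin-13 plus DMSO wells for no effect and DMSO wells lacking apelin-13 for full effect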
EBI2 block: blocks human EBI2 receptor beta-arrestin signaling | P32249 | EBI2 beta-arrestin recruitment, luminescence, 7a,25-OHC stimulated | inhibition, % at 5 µM | 360,000 tested, 0.81% active; in the data active means inhibition above about 38%;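 further: enzyme fragment complementation signal reports receptor beta-arrestin coupling in cells; 0% = agonist plus DMSO wells and 100% = wells without agonist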
APJ agonist: activates the human apelin receptor APJ; P35414; activation, % at 20 µM; AID 2520; CHO-K1 APJ PathHunter beta-arrestin, luminescence; 0% DMSO wells, 100% apelin; 330,000 tested, 0.11% active;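 active means activation more than six SD over the plate average, tested at 20 µM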;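 further: 0% = DMSO alone and 100% = apelin-13 at 10 nM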
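Test system – PathHunter CHO-K1 APJ (AGTRL-1) beta-arrestin reporter cells · Input – 1000 cells/well · Compound – single test compound dose, 20 µM final, 1% DMSO · Times – compound stimulation 90 min at 25 °C, detection 60 min · Technique – beta-gal luminescence · Read-out basis – APJ–arrestin association signal · Control set – negative DMSO alone, positive Apelin-13 at 10 nM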
HTR2A ag: activates the mouse 5-HT2A serotonin receptor; activation, % at 7.6 µM; AID 624169; P35363; 360,000 tested, 0.66% active; CHO-K1 mHTR2A beta-arrestin complementation, luminescence; percent of 30 µM serotonin response;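 active means activation above a run cutoff, the mean activation of all tested compounds plus 3 SD, cut at about 14% in these data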;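 further: 0% = plate median of compound wells and 100% = 30 µM serotonin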
Target sequence (P35363 whole entry, looked up): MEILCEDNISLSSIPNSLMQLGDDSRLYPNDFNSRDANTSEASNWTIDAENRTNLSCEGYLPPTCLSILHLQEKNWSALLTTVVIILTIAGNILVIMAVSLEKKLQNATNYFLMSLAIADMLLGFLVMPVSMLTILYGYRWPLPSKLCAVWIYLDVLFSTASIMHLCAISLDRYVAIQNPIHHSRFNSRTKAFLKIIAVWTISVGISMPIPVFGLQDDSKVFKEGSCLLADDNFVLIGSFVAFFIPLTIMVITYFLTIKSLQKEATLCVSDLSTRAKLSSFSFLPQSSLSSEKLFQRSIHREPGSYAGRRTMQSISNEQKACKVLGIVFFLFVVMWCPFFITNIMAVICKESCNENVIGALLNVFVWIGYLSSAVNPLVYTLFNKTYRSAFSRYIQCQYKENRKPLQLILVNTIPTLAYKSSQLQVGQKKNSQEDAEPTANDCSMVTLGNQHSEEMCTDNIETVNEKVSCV
CXCR6 block: CXCR6 (human) receptor inhibition; O00574; CHO-K1 PathHunter CXCR6 beta-arrestin, luminescence; inhibition, % at 20 µM; 360,000 tested, 0.36% active; AID 602244; in the data active means inhibition above about 34%, passing the limit was not always enough;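 further: antagonist mode with CXCL16 agonist at 10 nM final; 0% = 10 nM CXCL16 with DMSO and 100% = unstimulated wells without agonist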
CCR6 antag: blocks CCL20-driven beta-arrestin recruitment at human CCR6. P51684. AID 493098. inhibition, % at 20 µM. CHO-K1 CCR6 PathHunter beta-arrestin, luminescence, CCL20-stimulated. 340,000 tested, 0.49% active;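 active means compounds whose inhibition of the agonist-driven luminescence signal at 20 µM reaches about 50%, limit read from the data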;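 further: cells stimulated with CCL20 at 14 nM final; plate controls were DMSO with CCL20 for no effect and DMSO without agonist for full effect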
APJ ag conf: confirmation of human APJ apelin receptor agonists; 310 tested, 10% active; activation, % at 20 µM; AID 2764; CHO-K1 APJ PathHunter beta-arrestin, luminescence; shares compounds with APJ agonist;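 active means activation above 40%, taking the highest of four retests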;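 further: plate controls were DMSO wells for no effect and apelin-13 at 10 nM for full effect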
Active calls of the source: *; . = no result given. A selection: hits, their analogues and other compounds. The true share with any hit is near 2.2%.

SMILES | APJ antag | EBI2 block | APJ agonist | HTR2A ag | CXCR6 block | CCR6 antag | APJ ag conf
CCOC(=O)C[C@@H]1OC[C@H](CO)N1S(=O)(=O)c1ccc(C)cc1 | . | 3 | . | 2 | . | . | .
CC(=O)Nc1ccc(Nc2nc(-c3cc4ccccc4oc3=O)cs2)cc1 | -3 | -14 | 17* | 0 | -16 | -8 | 16
Cc1cccc(NS(=O)(=O)c2cccc(C(=O)NCC3(N4CCOCC4)CCCCC3)c2)c1 | . | -2 | . | -1 | -4 | 17 | .
CCCCC1=CC2=CC(=O)C(C)(OC(=O)CC)C(=O)C2=CN1c1ccccc1 (centres undefined) | -39 | 1 | 75* | 9 | -10 | 4 | 14
CCCNC(=O)C1(C)CCCN(Cc2ccc(C(F)(F)F)cc2)C1 (centres undefined) | . | 4 | . | -3 | -5 | . | .
CC(=O)Nc1ccc(OCC(=O)Nc2ccc(Cl)c(S(=O)(=O)N3CCOCC3)c2)cc1 | 0 | -20 | 17* | 2 | -17 | . | -1
Nc1c(C(O)(C(F)(F)F)C(F)(F)F)cc(C(O)(C(F)(F)F)C(F)(F)F)c2ccccc12 | -9 | -21 | 50* | 5 | 4 | 6 | 37
CCC(=O)Nc1ccc(C(=O)OCC(=O)c2ccc(C)c([N+](=O)[O-])c2)cc1 | 6 | -11 | -2 | 6 | 2 | 4 | .
Cc1ccc(C(=O)NCCN2CCC(n3c(=O)[nH]c4ccccc43)CC2)cc1C | . | 1 | . | -5 | -5 | . | .
COc1cc(/C=C(/C#N)c2nc3ccccc3[nH]2)ccc1OCC(=O)Nc1ccccc1C(C)C | -18 | -5 | 29* | 0 | 6 | 7 | 14
O=[N+]([O-])c1cccc(CON=Cc2ccccc2O)c1 | . | 9 | . | -5 | -6 | . | .
O=C(NS(=O)(=O)c1ccc2ccc(S(=O)(=O)NCCSc3ccccc3)cc2c1)c1cccc2ccccc12 | . | 13 | . | 3 | -4 | . | .
CC1CCN(CCNC(=O)c2ccc3c(=O)n(Cc4ccc(Cl)cc4)c(=S)[nH]c3c2)CC1 | 0 | -1 | 33* | -9 | 1 | -5 | 9
Cc1noc(/C=C/c2ccco2)c1S(=O)(=O)N1CCC(C(=O)NCc2ccco2)CC1 | 2 | 3 | -4 | -5 | -7 | 22 | .
Cc1cccn2c(=O)c3cc(C(=O)NCC4CCCO4)c(=N)n(CCN4CCOCC4)c3nc12 (centres undefined) | -6 | -9 | 31* | 2 | 8 | -2 | -5
COC(=O)c1ccc(NC(=S)NC(=O)c2cc(-c3ccccc3)nc3ccccc23)cc1 | 35 | 22 | 0 | -1 | 30 | 53* | .
O=C(NNc1ncc(C(F)(F)F)cc1Cl)c1ccc(Cl)c(Cl)c1 | 13 | -1 | -5 | -7 | -4 | 22 | .
COC(=O)C1=CN(c2ccc(F)cc2)C(N)=C(C#N)C1c1ccc(-c2ccccc2)cc1 (centres undefined) | . | 11 | . | -5 | . | . | .
COC(=O)C1(Cc2cc(-c3cccnc3)no2)CCN(C(=O)OC(C)(C)C)CC1 | -191 | -42 | 36* | 5 | -27 | -12 | 32
O=C(/C=C/c1ccc(OCCCF)cc1)Nc1ccnc(-c2ccncc2)n1 | -24 | 7 | 16* | 1 | -7 | -18 | 36
COc1cccc(NC(=S)Nc2ccc(Br)cc2Cl)c1 | -3 | 1 | -1 | -3 | 4 | 1 | .
Cc1ccc(S(=O)(=O)N2CCC(C)CC2)cc1[N+](=O)[O-] | . | -5 | . | 1 | -2 | 18 | .
Cc1ccccc1NC(=O)c1nc(S(C)(=O)=O)ncc1Cl | 4 | 24 | -5 | -3 | 35 | 28 | .
CCOC(=O)c1sc(NC(=O)CN2C(=O)NC3(CC(C)CC(C)(C)C3)C2=O)cc1C (centres undefined) | 5 | 2 | 38* | -3 | 4 | -15 | 4
CC1=C(c2ccc(C)cc2)[N+](=O)C(C)(C)N1[O-] | -126 | -9 | 10* | 6 | 0 | 3 | 24
Cc1cccc(CN2[C@H](COC(=O)Nc3ccccc3)C=CS2(=O)=O)c1 | . | -1 | . | -4 | 2 | . | .
COc1ccc(C=NNC(=S)NC23CC4CC(CC(C4)C2)C3)cc1OC | . | 41 | . | 8 | 16 | 23 | .
